We go through 26 molecules from ChEMBL document CHEMBL2384907, “Identification of substituted pyrimido[5,4-b]indoles as selective Toll-like receptor 4 ligands” (J Med Chem, 2013).

Where only a bound is given, the exact number is not on record here.

What all share (type): cell-based
Experiment [1] concerns the target Toll-like receptor 4 (Homo sapiens) (UniProt O00206). The experiment can be described thus: Activation of TLR4 in human PBMC cells assessed as AUC of IL8 release at 10 uM after 18 hrs by ELISA relative to N-cyclohexyl-2-(4-oxo-3-phenyl-4,5-dihydro-3H-pyrimido[5,4-b]indol-2-ylthio)acetamide. A digest of the protocol: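 Human PBMC from buffy coats, 1 × 10^6/mL in complete RPMI, 18 h at 37 °C, 5% CO2 with compound at 10 μM; IL-8 in supernatant by ELISA, normalized to reference hit set at 100. LPS 10 ng/mL positive control.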

In experiment [2] the target is T1, Toll-like receptor 4 (Mus musculus) (UniProt Q9QUK6).
T1 sequence (whole entry): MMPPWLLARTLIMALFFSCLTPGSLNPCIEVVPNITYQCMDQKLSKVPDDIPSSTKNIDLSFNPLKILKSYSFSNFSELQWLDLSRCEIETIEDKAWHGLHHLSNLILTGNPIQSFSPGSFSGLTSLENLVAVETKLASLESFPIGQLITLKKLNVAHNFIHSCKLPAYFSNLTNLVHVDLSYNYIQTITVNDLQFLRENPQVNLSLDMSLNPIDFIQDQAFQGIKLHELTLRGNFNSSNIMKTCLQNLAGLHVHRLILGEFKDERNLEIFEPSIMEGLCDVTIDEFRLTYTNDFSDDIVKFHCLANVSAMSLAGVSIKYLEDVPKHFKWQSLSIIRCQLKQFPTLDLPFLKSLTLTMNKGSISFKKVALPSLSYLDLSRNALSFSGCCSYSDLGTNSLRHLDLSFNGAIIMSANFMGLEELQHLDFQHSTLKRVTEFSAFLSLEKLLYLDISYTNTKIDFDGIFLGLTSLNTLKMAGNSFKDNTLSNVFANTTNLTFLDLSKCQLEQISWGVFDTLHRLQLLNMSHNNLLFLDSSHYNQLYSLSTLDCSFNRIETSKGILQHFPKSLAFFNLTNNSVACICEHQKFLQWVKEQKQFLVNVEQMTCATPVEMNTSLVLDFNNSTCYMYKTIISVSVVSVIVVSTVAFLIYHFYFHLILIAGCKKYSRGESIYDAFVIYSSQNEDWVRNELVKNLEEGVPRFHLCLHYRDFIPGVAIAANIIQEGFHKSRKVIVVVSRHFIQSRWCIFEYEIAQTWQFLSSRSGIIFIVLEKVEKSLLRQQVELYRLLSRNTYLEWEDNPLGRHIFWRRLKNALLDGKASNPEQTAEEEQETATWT
Put plainly: Activation of mouse TLR4 transfected in HEK293 cells after 18 hrs by SEAP assay relative to N-cyclohexyl-2-(4-oxo-3-phenyl-4,5-dihydro-3H-pyrimido[5,4-b]indol-2-ylthio)acetamide. A digest of the protocol: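 Mouse TLR4 HEK-Blue cells (2.5 × 10^4/well) given titrated doses 312 nM–10 μM for 18 h, 0.5% DMSO vehicle; SEAP at 630 nm. Percent-activity curves, AUC by trapezoid method, normalized to reference hit set at 100. LPS 10 ng/mL control.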

In experiment [3] the target is Toll-like receptor 4 (Homo sapiens) (UniProt O00206). Put plainly: Activation of human TLR4 transfected in HEK293 cells after 18 hrs by SEAP assay relative to N-cyclohexyl-2-(4-oxo-3-phenyl-4,5-dihydro-3H-pyrimido[5,4-b]indol-2-ylthio)acetamide. Set-up: concentration or dose not given beside the values. A digest of the protocol: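 Human TLR4 HEK-Blue cells (2.5 × 10^4/well) given compound at 10 μM for 18 h, 0.5% DMSO vehicle; SEAP in supernatant read at 630 nm, normalized to reference hit set at 100. LPS 10 ng/mL positive control.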
Sequence of Toll-like receptor 4 (Homo sapiens) (O00206 whole entry): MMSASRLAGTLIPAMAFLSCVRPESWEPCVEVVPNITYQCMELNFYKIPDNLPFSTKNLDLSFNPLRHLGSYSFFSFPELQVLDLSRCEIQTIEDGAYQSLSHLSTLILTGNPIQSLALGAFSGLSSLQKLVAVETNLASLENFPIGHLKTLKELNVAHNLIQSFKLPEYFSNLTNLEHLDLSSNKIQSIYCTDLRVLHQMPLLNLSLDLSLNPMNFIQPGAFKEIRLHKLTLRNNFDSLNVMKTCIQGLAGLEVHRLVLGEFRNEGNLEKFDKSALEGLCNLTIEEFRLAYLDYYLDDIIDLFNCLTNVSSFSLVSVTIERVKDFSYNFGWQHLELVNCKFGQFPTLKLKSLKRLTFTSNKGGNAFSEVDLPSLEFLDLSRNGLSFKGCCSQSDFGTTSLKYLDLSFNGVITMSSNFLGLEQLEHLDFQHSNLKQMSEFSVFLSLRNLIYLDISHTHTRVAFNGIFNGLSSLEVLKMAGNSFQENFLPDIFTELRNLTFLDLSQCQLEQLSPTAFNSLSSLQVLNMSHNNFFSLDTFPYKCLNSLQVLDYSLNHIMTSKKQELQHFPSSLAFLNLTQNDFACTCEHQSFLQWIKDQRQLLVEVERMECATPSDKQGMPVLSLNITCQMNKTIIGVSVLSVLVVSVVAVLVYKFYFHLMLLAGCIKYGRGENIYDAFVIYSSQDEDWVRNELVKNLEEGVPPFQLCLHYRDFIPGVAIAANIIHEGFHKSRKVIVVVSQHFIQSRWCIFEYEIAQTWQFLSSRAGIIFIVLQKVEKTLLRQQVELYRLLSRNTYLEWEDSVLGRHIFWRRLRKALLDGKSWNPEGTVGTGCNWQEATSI

Experiment [4] addresses T1, Toll-like receptor 4 (Mus musculus). Put plainly: Activation of TLR4 in C57BL/6 mouse BMDC cells assessed as AUC of IP10 release at 5 uM after 18 hrs by ELISA relative to N-cyclohexyl-2-(4-oxo-3-phenyl-4,5-dihydro-3H-pyrimido[5,4-b]indol-2-ylthio)acetamide. In general terms: In an ELISA, binding on a coated surface is turned into a signal by an enzyme label.
Experiment [5] shares this target. The experiment can be described thus: Activation of TLR4 in C57BL/6 mouse BMDC cells assessed as AUC of IL6 release after 18 hrs by ELISA relative to N-cyclohexyl-2-(4-oxo-3-phenyl-4,5-dihydro-3H-pyrimido[5,4-b]indol-2-ylthio)acetamide. A digest of the protocol: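 C57BL/6 bone marrow DC, 10^5 cells/well in RPMI-10% FCS, 18 h at 37 °C with titrated doses 312 nM–10 μM; supernatant IL-6 by ELISA. Each curve converted to percent activity (background subtracted, plate-adjusted), AUC by trapezoid method, normalized to reference hit set at 100 per experiment. LPS 10 ng/mL positive control; 0.5% DMSO vehicle.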

For `CCCCCCCCCCCCn1c2ccccc2c2nc(SCC(=O)NC3CCCCC3)n(-c3ccccc3)c(=O)c21`, the Activity in experiment [1] was below 1%; in experiment [2], 4%; in experiment [3], 10%; in experiment [4], below 1%; in experiment [5], below 1%.

Turning to `CCCCCNC(=O)CSc1nc2c([nH]c3ccccc32)c(=O)n1-c1ccccc1`, the Activity in experiment [1] came out at 25%; in experiment [2], 42%; in experiment [3], 23%; in experiment [4], 40%; in experiment [5], 40%.

With `O=C(CSc1nc2c([nH]c3ccccc32)c(=O)n1-c1ccc2ccccc2c1)NC1CCCCC1`, the Activity in experiment [1] is below 1%; in experiment [2] it was 6%; in experiment [3], 3%; in experiment [4], below 1%; in experiment [5], 3%.

Take `O=C(CSc1nc2c([nH]c3ccccc32)c(=O)n1-c1ccccc1)NC1CCCCCCC1`: the Activity worked out at 73% in experiment [1]; 95% in experiment [2]; 64% in experiment [3]; 98% in experiment [4]; 114% in experiment [5].

Turning to `O=C(CSc1nc2c([nH]c3ccccc32)c(=O)n1C1CCCCC1)NC1CCCC1`, the Activity in experiment [1] was determined as 14%; in experiment [2], 19%; in experiment [3] it was 33%; in experiment [4], 47%; in experiment [5], 47%.

As for `O=C(CSc1nc2c([nH]c3ccccc32)c(=O)n1-c1ccccc1)NC1CCC1`, the Activity is 19% in experiment [1]; 18% in experiment [2]; 32% in experiment [3]; 66% in experiment [4]; 35% in experiment [5].

As for `CCCCCn1c2ccccc2c2nc(SCC(=O)NC3CCCCC3)n(-c3ccccc3)c(=O)c21`, the Activity in experiment [1] was 1%; in experiment [2], 6%; in experiment [3], 11%; in experiment [4], below 1%; in experiment [5] it was 5%.

For `CCNC(=O)CSc1nc2c([nH]c3ccccc32)c(=O)n1-c1ccccc1`, the Activity was 4% in experiment [1]; below 1% in experiment [2]; 8% in experiment [3]; below 1% in experiment [4]; below 1% in experiment [5].

In the case of `O=C(CSc1nc2c([nH]c3ccccc32)c(=O)n1-c1ccccc1)NC1CCNCC1`, the Activity was 17% in experiment [1]; below 1% in experiment [2]; below 1% in experiment [3]; below 1% in experiment [4]; below 1% in experiment [5].

Take `CCCC(C)NC(=O)CSc1nc2c([nH]c3ccccc32)c(=O)n1-c1ccccc1` (stereo not given): the Activity in experiment [1] turned out to be 6%; in experiment [2], 17%; in experiment [3], 13%; in experiment [4], 55%; in experiment [5] it was 12%.

For `Cc1ccc(-n2c(SCC(=O)NC3CCCCC3)nc3c([nH]c4ccccc43)c2=O)cc1`, the Activity was 6% in experiment [1]; 2% in experiment [2]; 2% in experiment [3]; below 1% in experiment [4]; below 1% in experiment [5].

In the case of `O=C(CSc1nc2c([nH]c3ccccc32)c(=O)n1-c1ccccc1)Nc1ccc(F)cc1`, the Activity in experiment [1] is 107%; in experiment [2], 81%; in experiment [3], 108%; in experiment [4], 70%; in experiment [5] it was 103%.

On to `O=C(CSc1nc2c([nH]c3ccccc32)c(=O)n1-c1ccccc1)Nc1ccccc1`, for which the Activity in experiment [1] came to 15%; in experiment [2], 21%; in experiment [3], 31%; in experiment [4], 44%; in experiment [5], 11%.

For `O=C(CSc1nc2c([nH]c3ccccc32)c(=O)n1-c1ccccc1)NC1CCCCCC1`, the Activity stood at 118% in experiment [1]; 99% in experiment [2]; 100% in experiment [3]; 107% in experiment [4]; 126% in experiment [5].

`COC(=O)CCCn1c2ccccc2c2nc(SCC(=O)NC3CCCCC3)n(-c3ccccc3)c(=O)c21`: the Activity came to 124% in experiment [1]; 9% in experiment [2]; 19% in experiment [3]; 19% in experiment [4]; 4% in experiment [5].

Take `CCC(CC)NC(=O)CSc1nc2c([nH]c3ccccc32)c(=O)n1-c1ccccc1`: the Activity in experiment [1] is below 1%; in experiment [2], 8%; in experiment [3], 11%; in experiment [4] it was 26%; in experiment [5] it was below 10%.

In the case of `CCCCNC(=O)CSc1nc2c([nH]c3ccccc32)c(=O)n1-c1ccccc1`, the Activity in experiment [1] was 29%; in experiment [2] it was 31%; in experiment [3], 32%; in experiment [4], 61%; in experiment [5] it was 49%.

Regarding `CC(C)CCNC(=O)CSc1nc2c([nH]c3ccccc32)c(=O)n1-c1ccccc1`, the Activity in experiment [1] worked out at 53%; in experiment [2], 56%; in experiment [3], 38%; in experiment [4], 62%; in experiment [5], 61%.

Regarding `O=C(CSc1nc2c([nH]c3ccccc32)c(=O)n1-c1ccccc1)Nc1ccc2cn[nH]c2c1`, the Activity was 7% in experiment [1]; below 1% in experiment [2]; below 1% in experiment [3]; below 1% in experiment [4]; 3% in experiment [5].

Consider `Cc1cccc(NC(=O)CSc2nc3c([nH]c4ccccc43)c(=O)n2-c2ccccc2)c1`, for which the Activity in experiment [1] was 54%; in experiment [2], 13%; in experiment [3] it was 116%; in experiment [4], 55%; in experiment [5], 19%.

Regarding `O=C(CSc1nc2c([nH]c3ccccc32)c(=O)n1-c1ccccc1)NC1CCCC1`, the Activity is 5% in experiment [1]; 28% in experiment [2]; 23% in experiment [3]; 52% in experiment [4]; 53% in experiment [5].

Take `O=C(CSc1nc2c([nH]c3ccccc32)c(=O)n1CCc1ccccc1)NC1CCCCC1`: the Activity in experiment [1] is 5%; in experiment [2] it was 1%; in experiment [3], 1%; in experiment [4] it was below 1%; in experiment [5] it was below 1%.

`O=C(CSc1nc2c([nH]c3ccccc32)c(=O)n1-c1ccccc1)Nc1cccc(F)c1`: the Activity in experiment [1] amounted to 13%; in experiment [2] it was 11%; in experiment [3] it was 39%; in experiment [4] it was 45%; in experiment [5], 14%.

Regarding `O=C(CSc1nc2c([nH]c3ccccc32)c(=O)n1-c1ccccc1)Nc1nccs1`, the Activity is 5% in experiment [1]; 2% in experiment [2]; 12% in experiment [3]; below 1% in experiment [4]; 1% in experiment [5].

For the molecule `CN(C(=O)CSc1nc2c3ccccc3n(C)c2c(=O)n1-c1ccccc1)C1CCCCC1`, the Activity is 5% in experiment [1]; 1% in experiment [2]; below 1% in experiment [3]; below 1% in experiment [4]; below 1% in experiment [5].

In the case of `CCC(C)CCNC(=O)CSc1nc2c([nH]c3ccccc32)c(=O)n1-c1ccccc1` (stereo not given), the Activity in experiment [1] was 23%; in experiment [2] it was 29%; in experiment [3], 17%; in experiment [4], 45%; in experiment [5], 30%.
